In ChEMBL document CHEMBL1134507, “Potential new antitumor agents from an innovative combination of demethylcantharidin, a modified traditional Chinese medicine, with a platinum moiety” (J Med Chem, 2001):
The source made the active and inactive calls. The rule behind the calls is not given here.

What was measured:
Mus musculus [1] = experiment: In vivo antitumor activity in SK-Hep-1 sc-Inoculated Xenograft in male nude mice dosed at 8 mg/kg (ip)on days 1,5 and 9; format: functional
Outline: (§1)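 SK-Hep-1 human liver tumor cells inoculated sc into male nude mice. Dosing began once tumors reached 5 mm × 5 mm, given ip on days 1, 5 and 9. Vehicle was normal saline for the reference platinum drug and 5% dextrose for the other Pt complexes. Controls received saline or 5% dextrose. Recorded: T/C (%), body-weight change at nadir, and deaths per group.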

Mus musculus [2] = experiment: Ratio of the relative tumor volume in the Tx group over the control group at day 60, at 4 mg/kg dose (ip) given on days 1, 5 and 9 (In vivo antitumor activity in nude mice); format: functional; outline: as §1
Mus musculus [3] = experiment: In vivo antitumor activity in SK-Hep-1 sc-Inoculated Xenograft in male nude mice dosed at 10 mg/kg (ip)on days 1,5 and 9; Acutely toxic; format: functional, organism-based; design: dose 10 mg/kg; outline: as §1
Mus musculus [4] = experiment: Ratio of the relative tumor volume in the Tx group over the control group at day 60, at 8 mg/kg dose (ip) given on days 1, 5 and 9 (In vivo antitumor activity in nude mice); format: functional; outline: as §1
Mus musculus [5] = experiment: In vivo antitumor activity in SK-Hep-1 sc-Inoculated Xenograft in male nude mice dosed at 2 mg/kg (ip)on days 1,5 and 9; Not active; format: functional, organism-based; design: dose 2 mg/kg; outline: as §1
Mus musculus [6] = experiment: Ratio of the relative tumor volume in the Tx group over the control group at day 60, at 2 mg/kg dose (ip) given on days 1, 5 and 9 (In vivo antitumor activity in nude mice); format: functional; outline: as §1
Mus musculus [7] = experiment: In vivo antitumor activity in SK-Hep-1 sc-Inoculated Xenograft in male nude mice dosed at 4 mg/kg (ip)on days 1,5 and 9; Not active; format: functional, organism-based; design: dose 4 mg/kg; outline: as §1
SK-OV-3 = experiment: Growth inhibitory activity against SK-OV-3 human ovarian cancer cell line; format: functional, cell-based
Outline: (§2)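 Tetrazolium (MTT) assay. Drug treatment began 24 h after cell seeding, exposure lasted 72 h, and the MTT test followed. Read-out was IC50.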

NCI-H460 [8] = experiment: Growth inhibitory activity against NCI-H460 human lung cancer cell line; format: functional, cell-based; outline: as §2
Mus musculus [9] = experiment: Toxicity in male nude mice measured as N (no. of deaths), at 75 mg/kg (ip) given on days 1, 5 and 9; format: organism-based; design: dose 75 mg/kg; settings: in vivo; outline: as §1
NTERA-2-cl-D1 = experiment: Growth inhibitory activity against […]-cl-D1 human testicular cancer cell line; format: functional, cell-based; outline: as §2
Mus musculus [10] = experiment: Toxicity in male nude mice measured as N (no. of deaths), at 100 mg/kg (ip) given on days 1, 5 and 9; format: organism-based; design: dose 100 mg/kg; settings: in vivo; outline: as §1
Mus musculus [11] = experiment: Toxicity in male nude mice measured as N (no. of deaths), at 50 mg/kg (ip) given on days 1, 5 and 9; format: organism-based; design: dose 50 mg/kg; settings: in vivo; outline: as §1
Mus musculus [12] = experiment: Toxicity in male nude mice measured as N (no. of deaths), at 25 mg/kg (ip) given on days 1, 5 and 9; format: organism-based; design: dose 25 mg/kg; settings: in vivo; outline: as §1
MDA-MB-231 = experiment: Growth inhibitory activity against MDA-MB-231 human breast cancer cell line; format: functional, cell-based; outline: as §2
L1210 [13] = experiment: Growth inhibitory activity against L1210 mouse leukemia cancer cell line; format: functional, cell-based; outline: as §2
COLO 320DM = experiment: Growth inhibitory activity against COLO-320-DM human colon cancer cell line; format: functional, cell-based; outline: as §2
Mus musculus [14] = experiment: Toxicity in male nude mice measured as N (no. of deaths), at 120 mg/kg (ip) given on days 1, 5 and 9; format: organism-based; design: dose 120 mg/kg; settings: in vivo; outline: as §1
L1210 [15] = experiment: Cytotoxicity against […]sensitive mouse leukemia, assessed by MTT assay after 72 hr of compound exposure; format: functional, cell-based
Outline: (§3)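 MTT cytotoxicity assay run on cisplatin-sensitive parental cells and cisplatin-resistant sublines. Drug exposure was 72 h for L1210 and 96 h for NCI:H460. IC50 determined for each cell line. Fold resistance = IC50 in resistant cells divided by IC50 in parental cells.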

NCI-H460 [16] = experiment: Cytotoxicity against NCI-H460-resistant Human Nonsmall Cell Lung Cancer cell line assessed by MTT assay after 96 hr of compound exposure (resistance level); format: functional, cell-based; outline: as §3
SK-HEP1 = experiment: Growth inhibitory activity against SK-Hep1 human liver cancer cell line; format: functional, cell-based; outline: as §2
L1210 [17] = experiment: Cytotoxicity against […]resistant mouse leukemia, assessed by MTT assay after 72 h of compound exposure (resistance level); format: functional, cell-based; outline: as §3
NCI-H460 [18] = experiment: Cytotoxicity against NCI-H460-sensitive Human Nonsmall Cell Lung Cancer cell line assessed by MTT assay after 96 hr of compound exposure; format: functional, cell-based; outline: as §3
Mus musculus [19] = experiment: In vivo antitumor activity in SK-Hep-1 sc-Inoculated Xenograft in male nude mice dosed at 120 mg/kg (ip)on days 1,5 and 9; format: functional, organism-based; design: dose 120 mg/kg
Outline: (§4)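 Male nude mice bearing subcutaneous SK-Hep-1 human liver tumor xenografts. Dosing started once tumors reached 5 mm × 5 mm, given ip on days 1, 5 and 9. Cisplatin was given in normal saline and other Pt complexes in 5% dextrose; controls received either vehicle. T/C (%), weight change at nadir and deaths recorded.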

Mus musculus [20] = experiment: In vivo antitumor activity in SK-Hep-1 sc-Inoculated Xenograft in male nude mice dosed at 50 mg/kg (ip)on days 1,5 and 9; Not active; format: functional, organism-based; design: dose 50 mg/kg; outline: as §4
Mus musculus [21] = experiment: Ratio of the relative tumor volume in the Tx group over the control group at day 60, at 75 mg/kg dose (ip) given on days 1, 5 and 9 (In vivo antitumor activity in nude mice); format: functional, organism-based; design: dose 75 mg/kg
Mus musculus [22] = experiment: Ratio of the relative tumor volume in the Tx group over the control group at day 60, at 120 mg/kg dose (ip) given on days 1, 5 and 9 (In vivo antitumor activity in nude mice); format: functional, organism-based; design: dose 120 mg/kg
Mus musculus [23] = experiment: Ratio of the relative tumor volume in the Tx group over the control group at day 60, at 25 mg/kg dose (ip) given on days 1, 5 and 9 (In vivo antitumor activity in nude mice); format: functional, organism-based; design: dose 25 mg/kg
Mus musculus [24] = experiment: In vivo antitumor activity in SK-Hep-1 sc-Inoculated Xenograft in male nude mice dosed at 100 mg/kg (ip)on days 1,5 and 9; format: functional, organism-based; design: dose 100 mg/kg; outline: as §4
Mus musculus [25] = experiment: Ratio of the relative tumor volume in the Tx group over the control group at day 60, at 100 mg/kg dose (ip) given on days 1, 5 and 9 (In vivo antitumor activity in nude mice); format: functional, organism-based; design: dose 100 mg/kg
Mus musculus [26] = experiment: In vivo antitumor activity in SK-Hep-1 sc-Inoculated Xenograft in male nude mice dosed at 25 mg/kg (ip)on days 1,5 and 9; Not active; format: functional, organism-based; design: dose 25 mg/kg; outline: as §4
Mus musculus [27] = experiment: Ratio of the relative tumor volume in the Tx group over the control group at day 60, at 50 mg/kg dose (ip) given on days 1, 5 and 9 (In vivo antitumor activity in nude mice); format: functional, organism-based; design: dose 50 mg/kg
Mus musculus [28] = experiment: In vivo antitumor activity in SK-Hep-1 sc-Inoculated Xenograft in male nude mice dosed at 75 mg/kg (ip)on days 1,5 and 9; Not active; format: functional, organism-based; design: dose 75 mg/kg; outline: as §4
Mus musculus [29] = experiment: Toxicity in male nude mice measured as N (no. of deaths), at 2 mg/kg (ip) given on days 1, 5 and 9; format: organism-based; design: dose 2 mg/kg; settings: in vivo; outline: as §1
Mus musculus [30] = experiment: Toxicity in male nude mice measured as N (no. of deaths), at 8 mg/kg (ip) given on days 1, 5 and 9; format: organism-based; design: dose 8 mg/kg; settings: in vivo; outline: as §1
Mus musculus [31] = experiment: Toxicity in male nude mice measured as N (no. of deaths), at 4 mg/kg (ip) given on days 1, 5 and 9; format: organism-based; design: dose 4 mg/kg; settings: in vivo; outline: as §1
Mus musculus [32] = experiment: Toxicity in male nude mice measured as N (no. of deaths), at 10 mg/kg (ip) given on days 1, 5 and 9; format: organism-based; design: dose 10 mg/kg; settings: in vivo; outline: as §1
L1210 [33] = experiment: Cytotoxicity against Cisplatin-resistant L1210-resistant mouse leukemia, assessed by MTT assay after 72 hr of compound exposure (resistance level); format: functional, cell-based; outline: as §3
Mus musculus [34] = experiment: In vivo antitumor activity in SK-Hep-1 sc-Inoculated Xenograft in male nude mice dosed at 10 mg/kg (ip)on days 1,5 and 9; format: functional, organism-based; design: dose 10 mg/kg; outline: as §4
Mus musculus [35] = experiment: In vivo antitumor activity in SK-Hep-1 sc-Inoculated Xenograft in male nude mice dosed at 4 mg/kg (ip)on days 1,5 and 9; format: functional, organism-based; design: dose 4 mg/kg; outline: as §4
Mus musculus [36] = experiment: Ratio of the relative tumor volume in the Tx group over the control group at day 60, at 10 mg/kg dose (ip) given on days 1, 5 and 9 (In vivo antitumor activity in nude mice); format: functional, organism-based; design: dose 10 mg/kg

| Compound | Weight change at nadir (Mus musculus [1]) [%] | T/C (Mus musculus [2]) [%] | T/C (Mus musculus [4]) [%] | Weight change at nadir (Mus musculus [5]) | T/C (Mus musculus [6]) [%] | IC50 (SK-OV-3) [µM] | IC50 (NCI-H460 [8]) [µM] | IC50 (NTERA-2-cl-D1) [µM] | IC50 (MDA-MB-231) [µM] | IC50 (L1210 [13]) [µM] | IC50 (COLO 320DM) [µM] | IC50 (L1210 [15]) [µM] | IC50 (NCI-H460 [16]) [µM] | IC50 (SK-HEP1) [µM] | IC50 (NCI-H460 [18]) [µM] | other results |
| --- | --- | --- | --- | --- | --- | --- | --- | --- | --- | --- | --- | --- | --- | --- | --- | --- |
| O=C1OC(=O)C2C3CCC(O3)C12 (stereo unspecified) [DEMETHYL-CANTHARIDIN] | -20 | 66.1 | 34.8 | inactive | 63.2 |  |  |  |  |  |  |  |  |  |  | Weight change at nadir (Mus musculus [3]): Toxic; Weight change at nadir (Mus musculus [7]): inactive |
| CARBOPLATIN [listing 1 of 2 here] |  |  |  |  |  | 149 | 60.3 | 2.75 | 1080 | 10.1 | 188 | 17.8 | 54.6 | 501 | 17.8 | No. of deaths (Mus musculus [9]): 2; No. of deaths (Mus musculus [10]): 5; No. of deaths (Mus musculus [11]): 2; No. of deaths (Mus musculus [12]): 1; No. of deaths (Mus musculus [14]): 4; IC50 (L1210 [17]): 138 µM |
| CARBOPLATIN [listing 2 of 2 here] |  |  |  |  |  |  |  |  |  |  |  |  |  |  |  | Weight change at nadir (Mus musculus [19]): -40%; Weight change at nadir (Mus musculus [20]): inactive; T/C (Mus musculus [21]): 44.9%; T/C (Mus musculus [22]): 62.8%; T/C (Mus musculus [23]): 87.5%; Weight change at nadir (Mus musculus [24]): -21%; T/C (Mus musculus [25]): 67.8%; Weight change at nadir (Mus musculus [26]): inactive; T/C (Mus musculus [27]): 109%; Weight change at nadir (Mus musculus [28]): inactive |
| CISPLATIN [listing 1 of 2 here] |  |  |  |  |  | 15.2 | 11.3 | 0.19 | 65.7 | 0.51 | 11.9 | 1.01 | 4.96 | 54.1 | 0.59 | No. of deaths (Mus musculus [29]): 1; No. of deaths (Mus musculus [30]): 4; No. of deaths (Mus musculus [31]): 4; No. of deaths (Mus musculus [32]): 4; IC50 (L1210 [33]): 14.5 µM |
| CISPLATIN [listing 2 of 2 here] | -35 | 81.1 | 47.1 | inactive | 87.5 |  |  |  |  |  |  |  |  |  |  | Weight change at nadir (Mus musculus [34]): -40%; Weight change at nadir (Mus musculus [35]): -25%; T/C (Mus musculus [36]): 39.6% |
